Bioassay records deposited in PubChem BioAssay by several laboratories.
Cl transport mod = KCC2 cotransporter modulators, thallium flux, primary screen, cell-based, HEK293 KCC2, FluoZin-2 fluorescence, MLSMR; KCC2 cells, thallium flux FluoZin-2 fluorescence; B-score of Tl+ flux slope (higher = more flux/activation; lower = inhibition) at 10 µM; hit rate 2.2% among 190,000; AID 1456, 2008;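 active means thallium flux slope and its plate-corrected score both differing from the plate sample mean at a set confidence after two filtering rounds, in either direction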;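 further: slope of fluorescence scaled to starting intensity during 10 to 20 s after thallium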
RGS4 pot = RGS4 potentiators or activators, primary screen, cell-based, HEK293 M3R inducible RGS4, calcium flux; carbachol calcium flux Fluo4; stronger effect = lower value; B-score at 10 µM; hit rate 0.92% among 310,000; AID 463111, 2010;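 active means B-score of the integrated calcium signal more than 4 SD below the library mean, with starting fluorescence not abnormally high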;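 further: negative B-score means reduced calcium response which marks RGS4 activation or potentiation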
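Material: Inducible-RGS4 HEK293 cells carrying M3 receptor; also added: carbachol at ECmax as muscarinic agonist stimulus; incubation: compound preincubation 20 min at room temperature before agonist; signal: Fluo4-AM (2 µM) calcium-flux fluorescence, kinetic read; measure: integrated calcium ratio converted to B score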
MrgX1 ag = agonists of human MrgX1 receptor, primary screen, HEK293 cells, Fluo-4 calcium flux; Mas-related G-protein coupled receptor member X1 (Homo sapiens), Q96LB2; Fluo-4 calcium fluorescence, agonist mode; stronger effect = higher value; hit rate 0.44% among 310,000; AID 588627, 2011; B-score at 10 µM;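 active means calcium response B-score plate-corrected fluorescence ratio at least 3 library SD, with starting fluorescence B-score inside 5 SD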
Target sequence (Q96LB2 whole entry, looked up): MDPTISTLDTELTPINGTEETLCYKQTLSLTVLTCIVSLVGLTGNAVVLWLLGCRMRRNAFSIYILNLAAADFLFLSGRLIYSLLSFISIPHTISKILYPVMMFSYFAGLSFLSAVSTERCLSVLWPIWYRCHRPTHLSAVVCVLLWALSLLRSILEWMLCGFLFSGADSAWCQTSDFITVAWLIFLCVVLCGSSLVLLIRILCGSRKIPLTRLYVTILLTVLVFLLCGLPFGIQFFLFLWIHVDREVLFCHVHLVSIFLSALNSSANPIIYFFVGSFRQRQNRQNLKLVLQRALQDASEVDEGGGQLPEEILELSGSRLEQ
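Material: MrgX1-expressing HEK293 cells; input: 15,000 cells per well; doses: test compound given as first of three sequential additions; schedule: overnight plating before 1 h dye loading; technique: Fluo-4 NW calcium-flux fluorescence, kinetic read; evaluation: baseline-normalised fluorescence change ratio, B-scored; control set: plate-wise positive and negative controls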
RGS4 inh = RGS4 inhibitors, primary screen, cell-based, HEK293 M3R inducible RGS4, calcium flux; Regulator of G-protein signaling 4 (Homo sapiens), P49798; Fluo-4 calcium flux; stronger effect = higher value; triggered by carbachol at its EC20; B-score at 10 µM; hit rate 0.45% among 310,000;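 active means B-score, a plate-corrected calcium signal, over three deviations above library mean, with baseline fluorescence within five deviations of library mean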;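 further: RGS4 expression induced by doxycycline in cells with stable M3 receptor; B-score is computed from the integrated fluorescence ratio over baseline after carbachol; higher B-score means a larger calcium signal and so more RGS4 inhibition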
Target sequence (P49798 whole entry, looked up): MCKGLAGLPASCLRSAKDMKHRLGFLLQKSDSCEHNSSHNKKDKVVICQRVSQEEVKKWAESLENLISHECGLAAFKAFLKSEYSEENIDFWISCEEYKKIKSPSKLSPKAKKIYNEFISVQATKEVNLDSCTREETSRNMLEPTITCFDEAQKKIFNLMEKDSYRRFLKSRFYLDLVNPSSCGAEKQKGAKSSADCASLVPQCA
MrgX1 antagonist = antagonists of human MrgX1 receptor, primary screen, HEK293 cells, Fluo-4 calcium flux | B-score at 10 µM | BAM8-22 antagonism; stronger effect = lower value | AID 588676, 2011 | Mas-related G-protein coupled receptor member X1 (Homo sapiens), Q96LB2 | hit rate 1.3% among 310,000;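 active means calcium-response B-score plate-corrected more than 3 library SD below zero, starting fluorescence within 5 deviations, no agonist response on first addition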;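 further: peak minus trough fluorescence over baseline after final BAM8-22 challenge near maximal dose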
MrgX1 PAM = positive allosteric modulators of MrgX1, primary screen, HEK293 cells, Fluo-4 calcium flux; Mas-related G-protein coupled receptor member X1 (Homo sapiens), Q96LB2; FDSS; stronger effect = higher value; B-score at 10 µM; hit rate 0.63% among 310,000; AID 588675, 2011;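 active means plate-corrected calcium response at least 3 library SD above typical, normal starting fluorescence, not activating the receptor alone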;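 further: compound read alongside a low EC10 to EC30 dose of BAM8-22 agonist; peak minus trough fluorescence over baseline measured at the second addition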
KCC2 sec1 = KCC2 modulators in sodium-free buffer, confirmation, cell-based, HEK293 KCC2, thallium flux, secondary assay | shares compounds with Cl transport mod | FluoZin2 fluorescence; stronger effect = higher value | normalised thallium flux (F/F0 slope) at 10 µM | hit rate 15% among 3,700;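 active means thallium flux slope above the same plate's solvent-only control mean plus 3 SD; inconclusive means the two replicate wells disagree; inactive means no significant difference from solvent-only control wells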
KCC2 bumet counter = thallium flux persisting under bumetanide in KCC2 cells, confirmation, counter-screen for KCC2 modulator project, cell-based, HEK293 KCC2, FluoZin2, secondary assay 3; shares compounds with Cl transport mod; HEK293-KCC2 + bumetanide/ouabain; stronger effect = higher value; normalized thallium flux at 10 µM; hit rate 49% among 3,700; AID 1714, 2009;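 active means thallium entry rate above the same plate's blocked-transporter control wells by more than 3 SD; inconclusive means the two repeat wells disagree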;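 further: raw slope of fluorescence over initial fluorescence between 10 and 20 s after thallium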
KCC2 sec2 = KCC2 modulators without ouabain present, confirmation, cell-based, HEK293 KCC2, thallium flux, FluoZin2, secondary assay 2; thallium flux FluoZin2 fluorescence; actives lie on both sides; F/F0 rise rate, 10–20 s post-thallium; normalized thallium flux at 10 µM; shares compounds with Cl transport mod; AID 1715, 2009; hit rate 23% among 3,700;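 active means thallium flux slope more than 3 SD above or below the plate's solvent-only control mean, mostly below; inconclusive means the two repeat wells disagreed; inactive means no significant shift from solvent-only controls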;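 further: raw slope with 0.1% DMSO as baseline and bumetanide as block control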
HEK293 Tl flux = thallium flux modulation in parental HEK cells, confirmation, counter-screen for KCC2 modulator project, cell-based, counterscreen 1. shares compounds with Cl transport mod. HEK293 parental cells, thallium flux FluoZin2, ouabain; baseline-ratio fluorescence slope, 10–20 s after thallium. thallium flux rate (normalised fluorescence) at 10 µM. hit rate 46% among 3,700. AID 1716, 2009;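 active means thallium flux rate significantly above the same plate's solvent-only control wells, beyond their mean plus 3 SD; inconclusive means the two replicate wells gave conflicting results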
KCC2 retest ouab = KCC2 inhibitors and activators, ouabain retest, confirmation, HEK-KCC2 cells. AID 1717, 2009. raw Tl+ flux slope (below DMSO = inhibition, above = activation) at 10 µM. HEK293-KCC2, thallium flux FluoZin2 fluorescence; bidirectional: low = inhibitor, high = activator. shares compounds with Cl transport mod. hit rate 48% among 3,700;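 active means thallium flux slope beyond 3 SD from same-plate DMSO control mean in most replicates, usually higher, sometimes lower; inconclusive means repeat tests gave conflicting results; inactive means no significant difference from controls in most replicates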;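 further: slope of initial-normalized fluorescence between seconds 10 and 20 after thallium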
HEK293 Tl flux2 = native HEK Tl+ uptake effects, second counter-screen – HEK cells, counterscreen 2, counter-screen for KCC2 modulator project, confirmation; shares compounds with Cl transport mod; HEK293 parental, thallium flux FluoZin-2 fluorescence slope; thallium flux slope at 10 µM; hit rate 33% among 3,700; AID 1718, 2009;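 active means thallium flux slope above the same plate's solvent-control mean plus 3 SD in both duplicate wells; inconclusive means duplicate wells that disagreed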;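 further: run without ouabain in cells lacking the KCC2 cotransporter; slope of fluorescence scaled to its starting value between 10 and 20 s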
* marks the source's active call; other numbers are inactive results; i = inactive; ? = inconclusive; . = no result given; ! = not confirmed by another sample. Most compounds without a hit are left out; they make up all but 4.7% or so of the library.

SMILES | Cl transport mod | RGS4 pot | MrgX1 ag | RGS4 inh | MrgX1 antagonist | MrgX1 PAM | KCC2 sec1 | KCC2 bumet counter | KCC2 sec2 | HEK293 Tl flux | KCC2 retest ouab | HEK293 Tl flux2
Cc1ccc(S(=O)(=O)CCc2nc3ccccc3[nH]2)cc1 | 0.48 | i | i | i | i | i | . | . | . | . | . | .
Cn1c(CNc2cccc(C(F)(F)F)c2)n[nH]c1=S | -4* | i | i | i | i | i | 0.0058 | 0.0049 | 0.025* | 0.0071 | ? | 0.01
Cc1ccc(-c2ccc(/C=N/NC(N)=S)o2)cc1 | 5* | i | i | i | i | i | 0.0062 | 0.012* | 0.033 | 0.01* | ? | ?
COc1ccccc1N(C(=O)CNC(=O)c1ccco1)C(C(=O)NC1CCCCC1)c1ccncc1 (configuration not stated) | . | i | i | i | i | i | . | . | . | . | . | .
CN(c1ccc(OCc2nnc(-c3ccccc3)o2)cc1)S(=O)(=O)c1ccccc1 | -4.2* | i | i | i | i | i | 0.017 | ? | 0.03 | 0.0057* | 0.014 | 0.0093
S=c1nc(-c2csc3c2CCCC3)[nH][nH]1 | 4.2* | i | i | i | i | i | 0.016 | 0.016* | 0.031 | 0.015* | 0.022* | 0.017*
O=C(Nc1ccccc1)Nc1ccc(Cl)nc1Cl | . | i | i | i | i | i | . | . | . | . | . | .
Cc1oc2cc3oc(=O)c(CCC(=O)N(C)CC(=O)O)c(C)c3cc2c1C | . | i | i | i | i | i | . | . | . | . | . | .
O=C(NC(=S)Nc1cc(C(F)(F)F)ccc1N1CCOCC1)c1ccco1 | 89* | i | i | i | i | i | 0.022* | 0.11* | 0.039 | ? | 0.076* | 0.026*
C#CC[N+]1(CC#Cc2ccccc2)CCCCC1 | -0.86 | i | i | i | i | i | . | . | . | . | . | .
Cc1noc(C)c1COc1ccc(C(=O)OCC(=O)NC2CCCCC2C)cc1 (configuration not stated) | 0.82 | . | i | . | i | i | 0.009 | 0.0055 | 0.033 | 0.008 | 0.018 | ?
